Source: ChEMBL document CHEMBL5055637, “Novel C-3-(N-alkyl-aryl)-aminomethyl rifamycin SV derivatives exhibit activity against rifampicin-resistant Mycobacterium tuberculosis RpoBS522L strain and display a different binding mode at the RNAP β-subunit site compared to rifampicin” (2021)
In brackets after ≈: the same amount, converted by molar mass.

Experiments:
Type in all cases: functional
Settings in all cases: time 5 day
[1] = system: Mycobacterium tuberculosis H37Rv; assay: Antitubercular activity against rifampicin resistant Mycobacterium tuberculosis H37Rv harboring RpoBS522L mutant assessed as bacterial growth inhibition measured after 5 days by serial dilution method
How it was run: (§1)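 Strains grown in Middlebrook 7H9 with OADC supplement and 0.05% w/v Tween 80. Compounds tested as 10-point 2-fold serial dilutions. Growth read as OD590 after 5 days in 7H9-OADC-Tw. Levenberg-Marquardt curve fitting gave MIC90, the concentration inhibiting growth by 90% relative to controls. Run in triplicate.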

[2] = system: Mycobacterium tuberculosis; assay: Antitubercular activity against rifampicin resistant Mycobacterium tuberculosis ATCC 35838 harboring RpoBS531L mutant assessed as bacterial growth inhibition measured after 5 days by serial dilution method; how it was run: as §1
[3] = system: Mycobacterium tuberculosis; assay: Antitubercular activity against rifampicin resistant Mycobacterium tuberculosis HN878 harboring RpoBH455D mutant assessed as bacterial growth inhibition measured after 5 days by serial dilution method; how it was run: as §1

## COC(=O)c1ccc(CNCc2c3c(O)c4c(O)c(C)c5c(c4c2O)C(=O)[C@@](C)(O/C=C/[C@H](OC)[C@@H](C)[C@@H](OC(C)=O)[C@H](C)[C@H](O)[C@H](C)[C@@H](O)[C@@H](C)/C=C/C=C(/C)C(=O)N3)O5)cc1
[1]
  MIC90: 7.7 µM (≈ 6.74 µg/mL)
[2]
  MIC90: >20 µM
[3]
  MIC90: >20 µM

## CO[C@H]1/C=C/O[C@@]2(C)Oc3c(C)c(O)c4c(O)c(c(CN5CCN(CCO)CC5)c(O)c4c3C2=O)NC(=O)/C(C)=C\C=C\[C@H](C)[C@H](O)[C@@H](C)[C@@H](O)[C@@H](C)[C@H](OC(C)=O)[C@@H]1C
[1]
  MIC90: 4.7 µM (≈ 3.95 µg/mL)
[2]
  MIC90: >20 µM
[3]
  MIC90: >20 µM

## CO[C@H]1/C=C/O[C@@]2(C)Oc3c(C)c(O)c4c(O)c(c(CNCc5ccc(S(C)(=O)=O)cc5)c(O)c4c3C2=O)NC(=O)/C(C)=C\C=C\[C@H](C)[C@H](O)[C@@H](C)[C@@H](O)[C@@H](C)[C@H](OC(C)=O)[C@@H]1C
[1]
  MIC90: 3.2 µM (≈ 2.86 µg/mL)
[2]
  MIC90: >20 µM
[3]
  MIC90: >20 µM

## CO[C@H]1/C=C/O[C@@]2(C)Oc3c(C)c(O)c4c(O)c(c(/C=N/N5CCN(C)CC5)c(O)c4c3C2=O)NC(=O)/C(C)=C\C=C\[C@H](C)[C@H](O)[C@@H](C)[C@@H](O)[C@@H](C)[C@H](OC(C)=O)[C@@H]1C [RIFAMPIN]
[1]
  MIC90: >8 µM
[2]
  MIC90: >8 µM
[3]
  MIC90: >8 µM

## CO[C@H]1/C=C/O[C@@]2(C)Oc3c(C)c(O)c4c(O)c(c(CNCc5ccncc5)c(O)c4c3C2=O)NC(=O)/C(C)=C\C=C\[C@H](C)[C@H](O)[C@@H](C)[C@@H](O)[C@@H](C)[C@H](OC(C)=O)[C@@H]1C
[1]
  MIC90: 6.7 µM (≈ 5.48 µg/mL)
[2]
  MIC90: >20 µM
[3]
  MIC90: >20 µM

## CO[C@H]1/C=C/O[C@@]2(C)Oc3c(C)c(O)c4c(O)c(c(CNCc5ccccc5)c(O)c4c3C2=O)NC(=O)/C(C)=C\C=C\[C@H](C)[C@H](O)[C@@H](C)[C@@H](O)[C@@H](C)[C@H](OC(C)=O)[C@@H]1C
[1]
  MIC90: 12 µM (≈ 9.8 µg/mL)
[2]
  MIC90: >20 µM
[3]
  MIC90: 9.9 µM (≈ 8.09 µg/mL)

## CO[C@H]1/C=C/O[C@@]2(C)Oc3c(C)c(O)c4c(O)c(c(CNCCc5ccc(O)cc5)c(O)c4c3C2=O)NC(=O)/C(C)=C\C=C\[C@H](C)[C@H](O)[C@@H](C)[C@@H](O)[C@@H](C)[C@H](OC(C)=O)[C@@H]1C
[1]
  MIC90: 5.8 µM (≈ 4.91 µg/mL)
[2]
  MIC90: >20 µM
[3]
  MIC90: >20 µM

## CO[C@H]1/C=C/O[C@@]2(C)Oc3c(C)c(O)c4c(O)c(c(CNCc5cccs5)c(O)c4c3C2=O)NC(=O)/C(C)=C\C=C\[C@H](C)[C@H](O)[C@@H](C)[C@@H](O)[C@@H](C)[C@H](OC(C)=O)[C@@H]1C
[1]
  MIC90: 8 µM (≈ 6.58 µg/mL)
[2]
  MIC90: >20 µM
[3]
  MIC90: 14 µM (≈ 11.5 µg/mL)

## CO[C@H]1/C=C/O[C@@]2(C)Oc3c(C)c(O)c4c(O)c(c(CNCCc5c[nH]c6ccccc56)c(O)c4c3C2=O)NC(=O)/C(C)=C\C=C\[C@H](C)[C@H](O)[C@@H](C)[C@@H](O)[C@@H](C)[C@H](OC(C)=O)[C@@H]1C
[1]
  MIC90: 3.1 µM (≈ 2.7 µg/mL)
[2]
  MIC90: >20 µM
[3]
  MIC90: >20 µM

## NNC(=O)c1ccncc1 [ISONIAZID]
[1]
  MIC90: 0.29 µM (≈ 0.0398 µg/mL)
[2]
  MIC90: 0.55 µM (≈ 0.0754 µg/mL)
[3]
  MIC90: 0.62 µM (≈ 0.085 µg/mL)

## CO[C@H]1/C=C/O[C@@]2(C)Oc3c(C)c(O)c4c(O)c(c(CNCc5ccco5)c(O)c4c3C2=O)NC(=O)/C(C)=C\C=C\[C@H](C)[C@H](O)[C@@H](C)[C@@H](O)[C@@H](C)[C@H](OC(C)=O)[C@@H]1C
[1]
  MIC90: >20 µM
[2]
  MIC90: >20 µM
[3]
  MIC90: 16 µM (≈ 12.9 µg/mL)
